The values below come from the RNAGym collection of RNA variant scans (doi:10.1002/anie.201605470).

The chains are these.
B1: Osa-1-4 twister ribozyme (parent)
chain: CCGCCUAACACUGCCAAUGCCGGUCCCAAGCCCGGAUAAAAGUGGAGGGGGCGG

The data set covers variants of B1. Kind of data set: self-cleavage, relative activity (ratio to wild type); higher = more cleavage; co-transcriptional. The essentials: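 For each read, cleavage status was taken from whether upstream sequence was present. The reads came from an Oryza sativa twister ribozyme of 54 nucleotides, whose DNA template was synthesised with 97 % wild-type base and 1 % of each other base at the 48 positions downstream of the cleavage site. The template was transcribed in vitro at 37 °C for 2 h with co-transcriptional self-cleavage, and the RNA was reverse-transcribed using a template-switching oligonucleotide, PCR-amplified and deep-sequenced. Relative activity is the fraction cleaved normalised to wild type.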
Regarding CCGCCUAACACUGCCAAUGCAUGUCCCAAGCCCGGAUAAAAGUGGAGGGGGCGG, the self-cleavage amounted to 0.1. Take CCGCCUAACACUGCCAAAGCAGGUCCCAAGCCCGGAUAAAAGUGGAGGGGGCGG: the self-cleavage was determined as 0.83.

In the case of CCGCCUAACACUGCCAAGGCAGGUCCCAAGCCCGGAUAAAAGUGGAGGGGGCGG, the self-cleavage is 0.6. With CCGCCUAACACUGCCAACGCAGGUCCCAAGCCCGGAUAAAAGUGGAGGGGGCGG the figure was 0.82. As for CCGCCUAACACUGCCAAUCCAGGUCCCAAGCCCGGAUAAAAGUGGAGGGGGCGG, the figure is 0.03; as for CCGCCUAACACUGCCAAUUCAGGUCCCAAGCCCGGAUAAAAGUGGAGGGGGCGG, 0.07; as for CCGCCUAACACUGCCAAUACAGGUCCCAAGCCCGGAUAAAAGUGGAGGGGGCGG, 0.4.

As for CCGCCUAACACUGCCAAUGCAGGUCCCAAGCCCGGAGAAAAGUGGAGGGGGCGG, the self-cleavage amounted to 0.94.

Consider CCGCCUAACACUGCCAAUGCAGGUCCCAAGCCCGGAAAAAAGUGGAGGGGGCGG, for which the self-cleavage turned out to be 0.92. Take CCGCCUAACACUGCCAAUGCAGGUCCCAAGCCCGGACAAAAGUGGAGGGGGCGG: the self-cleavage was 0.78. With CCGCCUAACACUGCCAAUGCAGGUCCCAAGCCCGGAUAAAAGUGGAGGGGACGG the figure was 0.31; with CCGCCUAACACUGCCAAUGCAGGUCCCAAGCCCGGAUAAAAGUGGAGGGGCCGG, 0.07. As for CCGCCUAACACUGCCAAUGCAGGUCCCAAGCCCGGAUAAAAGUGGAGGGGUCGG, the figure is 0.25; as for CCGCCUAACACUGCCAAUGCAGGUCACAAGCCCGGAUAAAAGUGGAGGGGGCGG, 0.05; as for CCGCCUAACACUGCCAAUGCAGGUCUCAAGCCCGGAUAAAAGUGGAGGGGGCGG, 0.2. As for CCGCCUAACACUGCCAAUGCAGGUCGCAAGCCCGGAUAAAAGUGGAGGGGGCGG, the figure is 0.09.

For the variant CCGCCUAACACUGCCAAUGCAGGUCCCAAGCCCGGAUAAAAGUGGAGGGGGCGA, the self-cleavage turned out to be 0.29. With CCGCCUAACACUGCCAAUGCAGGUCCCAAGCCCGGAUAAAAGUGGAGGGGGCGC the figure was 0.32; with CCGCCUAACACUGCCAAUGCAGGUCCCAAGCCCGGAUAAAAGUGGAGGGGGCGU, 0.59. As for CCGCCUAAUACUGCCAAUGCAGGUCCCAAGCCCGGAUAAAAGUGGAGGGGGCGG, the figure is 0.1; as for CCGCCUAAGACUGCCAAUGCAGGUCCCAAGCCCGGAUAAAAGUGGAGGGGGCGG, 0.11. As for CCGCCUAAAACUGCCAAUGCAGGUCCCAAGCCCGGAUAAAAGUGGAGGGGGCGG, the figure is 0.07. CCGCCUAACACUACCAAUGCAGGUCCCAAGCCCGGAUAAAAGUGGAGGGGGCGG: the self-cleavage was 0.07. On to CCGCCUAACACUCCCAAUGCAGGUCCCAAGCCCGGAUAAAAGUGGAGGGGGCGG, for which the self-cleavage is 0.03. With CCGCCUAACACUUCCAAUGCAGGUCCCAAGCCCGGAUAAAAGUGGAGGGGGCGG the figure was 0.04.

Regarding CCGCCUAACACUGCCAAUGCAGGUGCCAAGCCCGGAUAAAAGUGGAGGGGGCGG, the self-cleavage is 0.07. As for CCGCCUAACACUGCCAAUGCAGGUACCAAGCCCGGAUAAAAGUGGAGGGGGCGG, the figure is 0.08; as for CCGCCUAACACUGCCAAUGCAGGUUCCAAGCCCGGAUAAAAGUGGAGGGGGCGG, 0.16; as for CCGCCUAACACUGCCAAUGCAGGUCCCAAGCCCGGAUAAAAGUGGAGCGGGCGG, 0.07. As for CCGCCUAACACUGCCAAUGCAGGUCCCAAGCCCGGAUAAAAGUGGAGAGGGCGG, the figure is 0.06; as for CCGCCUAACACUGCCAAUGCAGGUCCCAAGCCCGGAUAAAAGUGGAGUGGGCGG, 0.05; as for CCGCCUAACACUGCCAAUGCAGGUCCCAAGGCCGGAUAAAAGUGGAGGGGGCGG, 0.07. With CCGCCUAACACUGCCAAUGCAGGUCCCAAGACCGGAUAAAAGUGGAGGGGGCGG the figure was 0.04; with CCGCCUAACACUGCCAAUGCAGGUCCCAAGUCCGGAUAAAAGUGGAGGGGGCGG, 0.21; with CCGCCUAACACUGCCAAUGCAGGUCCCAAGCCCGGAUAAAAGUUGAGGGGGCGG, 0.21. Turning to CCGCCUAACACUGCCAAUGCAGGUCCCAAGCCCGGAUAAAAGUAGAGGGGGCGG, the self-cleavage worked out at 0.38. Regarding CCGCCUAACACUGCCAAUGCAGGUCCCAAGCCCGGAUAAAAGUCGAGGGGGCGG, the self-cleavage came out at 0.24.

As to CCGCCUAACACUGCCAAUGUCGGUCCCAAGCCCGGACAAAAGUGGAGGGGGCGG, the self-cleavage is 1.02. With CCGCCUAACACUGCCAAUGUCGGUCCCAAGCCCGGAAAAAAGUGGAGGGGGCGG the figure was 0.96; with CCGCCUAACACUGCCAAUGUCGGUCCCAAGCCCGGAGAAAAGUGGAGGGGGCGG, 1.04; with CCGCCUAACACAGCCAAUGCAGGUCCCAAGCCCGGAUAAAAGUGGAGGGGGCGG, 0.18.

As for CCGCCUAACACGGCCAAUGCAGGUCCCAAGCCCGGAUAAAAGUGGAGGGGGCGG, the self-cleavage was determined as 0.12.

For CCGCCUAACACCGCCAAUGCAGGUCCCAAGCCCGGAUAAAAGUGGAGGGGGCGG, the self-cleavage worked out at 0.14. With CCGCCUAACACUGCCAAUGUCGGACCCAAGCCCGGAUAAAAGUGGAGGGGGCGG the figure was 0.44; with CCGCCUAACACUGCCAAUGUCGGCCCCAAGCCCGGAUAAAAGUGGAGGGGGCGG, 0.38; with CCGCCUAACACUGCCAAUGUCGGGCCCAAGCCCGGAUAAAAGUGGAGGGGGCGG, 0.08. As for CCGCCUAACACUGCCAAUGCAGGUCCCAAGCCCGGAUAAAAGUGGAGGCGGCGG, the figure is 0.05; as for CCGCCUAACACUGCCAAUGCAGGUCCCAAGCCCGGAUAAAAGUGGAGGAGGCGG, 0.07. With CCGCCUAACACUGCCAAUGCAGGUCCCAAGCCCGGAUAAAAGUGGAGGUGGCGG the figure was 0.06.
